Bioassay records as filed in PubChem BioAssay.
Hits are enriched below; roughly 2.1% of the tested compounds scored in any of these assays.
RanGTP-Impb inh = disruptors of Ran-importin-beta complex formation – biochemical, FRET, CFP-Ran, YFP-importin-beta, homogeneous, primary screen; cell-free CFP-Ran/YFP-importin-beta FRET ratio; inhibition, % (test concentration not listed); hit rate 1.1% among 300,000; AID 2216;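 active means more than half of the replicate wells show a fall in the fluorescence ratio signal beyond about 16%, limit read from the data, passing the limit was not always enough; inconclusive means exactly half of the replicate wells pass the set limit; inactive means fewer than half of replicates pass the limit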
FAS TE block = inhibitors of human fatty acid synthase thioesterase domain | recombinant FAS-TE, OMFH fluorogenic substrate, fluorescence endpoint | inhibition, % at 15 µM | hit rate 0.67% among 360,000;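 active means compounds whose normalised, plate-corrected inhibition of enzyme fluorescence in the single-dose primary screen is 50% or more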
Runt-CBFb FRET = blocks binding of human RUNX1 Runt domain to CBFb; inhibition, % at 20 µM; hit rate 0.46% among 220,000; Cerulean-Runt/Venus-CBFb FRET ratio 530/480, 1 h; Q01196+Q13951; AID 1496;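 active means inhibition over about 50% at 20 µM in the single-dose screen, limit read from the data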
Target sequence (Q01196 whole entry, looked up, the tested form may be a part): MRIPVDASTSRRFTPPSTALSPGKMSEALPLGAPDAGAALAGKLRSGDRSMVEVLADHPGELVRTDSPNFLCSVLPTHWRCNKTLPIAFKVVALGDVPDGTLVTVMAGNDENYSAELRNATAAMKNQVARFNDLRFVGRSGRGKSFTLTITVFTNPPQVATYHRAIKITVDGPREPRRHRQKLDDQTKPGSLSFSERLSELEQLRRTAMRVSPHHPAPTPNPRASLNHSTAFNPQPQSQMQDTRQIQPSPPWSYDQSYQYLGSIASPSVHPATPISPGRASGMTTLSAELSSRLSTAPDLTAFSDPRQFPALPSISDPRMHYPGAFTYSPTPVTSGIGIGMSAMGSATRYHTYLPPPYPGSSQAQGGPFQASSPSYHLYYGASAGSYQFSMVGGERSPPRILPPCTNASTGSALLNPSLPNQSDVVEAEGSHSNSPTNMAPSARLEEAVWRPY
Target sequence (Q13951 whole entry, looked up, the tested form may be a part): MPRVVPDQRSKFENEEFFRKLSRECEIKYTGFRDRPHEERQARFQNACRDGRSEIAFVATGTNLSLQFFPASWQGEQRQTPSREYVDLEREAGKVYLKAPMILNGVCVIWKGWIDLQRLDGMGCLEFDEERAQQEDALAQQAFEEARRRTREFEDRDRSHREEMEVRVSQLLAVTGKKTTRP
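test system = Cerulean-tagged RUNX1 Runt domain (FRET donor) fusion protein | reagent = Venus-CBFb binding partner, 100 nM | incubation = protein complex preformed 1 h, compound exposure 1 h, room temperature, dark | detection = FRET fluorescence | read-out basis = loss of energy transfer signal | controls = 5 µM unlabeled CBFb as full-inhibition high control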
Runt-SMMHC FRET = inhibitors of human RUNX1 Runt domain binding to CBFb-SMMHC. Q01196+Q13951. Cerulean-Runt/Venus-CBFb-SMMHC FRET ratio 530/480, 1 h. inhibition, % at 20 µM. hit rate 0.74% among 220,000. AID 1434;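 active means mean inhibition across duplicate retests at 20 µM reaching about 50%, limit read from the data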;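 further: inhibitors lower the FRET ratio by blocking Runt binding to CBFb-SMMHC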
m-calpain inh = blocks pig calpain II enzyme activity | inhibition, % at 16 µM | purified calpain II, fluorogenic peptide substrate, 30 min | AID 1236 | hit rate 0.37% among 220,000;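 active means inhibition above about 50%, limit read from the data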
FAS-TE inh conf = FAS thioesterase (human) inhibition, confirmation | shares compounds with FAS TE block | recombinant FAS-TE, OMFH fluorogenic substrate, fluorescence | inhibition, % at 15 µM | hit rate 45% among 2,300 | AID 624325;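 active means compounds inhibiting the enzyme by at least 50% at 15 µM in any one of the replicates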
Numbers stand for hits.

How did COc1cc2c(C)nc3onc(-c4ccccc4)c3c2cc1OC do in these assays?
RanGTP-Impb inh: inactive; FAS TE block: 70; Runt-CBFb FRET: inactive; Runt-SMMHC FRET: inactive; m-calpain inh: inactive; FAS-TE inh conf: 45

What do the screens show for `CCc1ccc([C@H]2[C@@H]3C(=O)C[C@@H]4C(=O)N(c5ccccc5)C(=O)[C@@H]4[C@@H]3CN2S(=O)(=O)c2ccc(C)cc2)cc1`?
FAS TE block: inactive

What do the screens show for `CCOc1cc(/C=C2\N=C(SC(C)C(N)=O)N(c3ccc(OC(F)F)cc3)C2=O)ccc1O` (stereo unspecified)?
RanGTP-Impb inh: inactive; FAS TE block: inactive

How did COc1ccc2cc3cc(C(=O)N4CCCC(C)C4)oc3nc2c1 (stereo unspecified) do in these assays?
RanGTP-Impb inh: inactive; FAS TE block: 71; FAS-TE inh conf: 71

Results for N#CCNC(=O)C1CC(=O)N(CCc2ccc(F)cc2)C1 (stereo unspecified) ?
RanGTP-Impb inh: inactive; FAS TE block: inactive

What do the screens show for `Cn1c(/C(C#N)=C/c2ccncc2)nc2ccccc21`?
FAS TE block: inactive; Runt-CBFb FRET: inactive; Runt-SMMHC FRET: inactive; m-calpain inh: inactive

Results for O=C(CCCC(=O)Nc1cccc(Br)c1)N/N=C/c1cc([N+](=O)[O-])ccc1O ?
RanGTP-Impb inh: inconclusive; FAS TE block: 54; FAS-TE inh conf: 72

What do the screens show for `CN1CCN(c2ccc([N+](=O)[O-])cc2/C=N/NC(=O)c2ccc(F)cc2)CC1`?
RanGTP-Impb inh: inactive; FAS TE block: 51.8; Runt-CBFb FRET: inactive; Runt-SMMHC FRET: inactive; m-calpain inh: inactive; FAS-TE inh conf: 50.6

How did Cc1cccc([C@@H]2[C@@H]3C(=O)N(Cc4ccccc4)C(=O)[C@@H]3[C@]3(Cc4ccc(Cl)cc4)C(=O)N(c4cccc(Br)c4)C(=O)N23)c1 do in these assays?
RanGTP-Impb inh: inactive; FAS TE block: 91; FAS-TE inh conf: inactive

Results for CC(C)c1ccc(CSc2ccc(S(=O)(=O)N3CCOCC3)cn2)cc1 ?
FAS TE block: 69; FAS-TE inh conf: 36

How did CCOC(=O)/C=C1/N(C)c2ccccc2C1(C)C do in these assays?
RanGTP-Impb inh: inactive; FAS TE block: inactive; Runt-CBFb FRET: inactive; Runt-SMMHC FRET: inactive; m-calpain inh: inactive

What do the screens show for `CCOC(=O)N1CCC(NC(=O)c2ccc3c(c2)N(Cc2ccc(C)cc2)CCS3)CC1`?
RanGTP-Impb inh: inactive; FAS TE block: inactive; Runt-CBFb FRET: inactive; Runt-SMMHC FRET: inactive; m-calpain inh: inactive

How did O=C(CSc1nc2ccccc2c(=O)n1-c1ccc(F)cc1)Nc1ccc(C(=O)O)cc1 do in these assays?
RanGTP-Impb inh: inconclusive; FAS TE block: inactive

What do the screens show for `CCOC(=O)C1CCN(c2ccc([N+](=O)[O-])c(C(C)=O)c2)CC1`?
RanGTP-Impb inh: inactive; FAS TE block: inactive; Runt-CBFb FRET: inactive; Runt-SMMHC FRET: inactive; m-calpain inh: inactive

Results for COCCC(=O)N1CCC(Oc2ccc(C(=O)N3CCCCC3COC)cc2)CC1 (stereo unspecified) ?
RanGTP-Impb inh: inactive; FAS TE block: inactive

What do the screens show for `COc1ccc(S(=O)(=O)N2CCC(CN3C(=O)c4cccc5cccc(c45)C3=O)CC2)cc1`?
RanGTP-Impb inh: inactive; FAS TE block: 63; Runt-CBFb FRET: inactive; Runt-SMMHC FRET: inactive; m-calpain inh: inactive; FAS-TE inh conf: inactive

Results for COc1ccc(C2C3=C(CCCC3=O)N(CC(=O)O)C3=C2C(=O)CCC3)cc1Br ?
FAS TE block: inactive

Results for Cc1ccc(S(=O)(=O)N2C[C@H]3C(=O)C[C@@H]4C(=O)N(c5ccccc5)C(=O)[C@@H]4[C@@H]3C[C@@H]2c2ccccc2)cc1 ?
FAS TE block: 75; FAS-TE inh conf: inactive

How did CCn1nc(NS(=O)(=O)c2ccccc2)c2cc3ccccc3nc21 do in these assays?
RanGTP-Impb inh: inactive; FAS TE block: inactive

What do the screens show for `CCc1ccc(NSc2ccccc2[N+](=O)[O-])cc1`?
RanGTP-Impb inh: inactive; FAS TE block: 51; Runt-CBFb FRET: inactive; Runt-SMMHC FRET: inactive; m-calpain inh: inactive; FAS-TE inh conf: inactive

How did O=C(Cn1c(=O)c2sccc2n(Cc2ccc([N+](=O)[O-])cc2)c1=O)NCCc1ccccc1 do in these assays?
RanGTP-Impb inh: inactive; FAS TE block: 74.9; Runt-CBFb FRET: inactive; Runt-SMMHC FRET: inactive; m-calpain inh: inactive; FAS-TE inh conf: 75.8

Results for N#Cc1ccc(Sc2nc3ccccc3[nH]2)cc1C#N ?
RanGTP-Impb inh: inactive; FAS TE block: 74; Runt-CBFb FRET: inactive; Runt-SMMHC FRET: inactive; m-calpain inh: inactive; FAS-TE inh conf: 85

How did O=C(c1nn2c(C(F)(F)F)cc(-c3cccs3)nc2c1Br)N1CCCc2ccccc21 do in these assays?
RanGTP-Impb inh: inactive; FAS TE block: 59; Runt-CBFb FRET: inactive; Runt-SMMHC FRET: inactive; m-calpain inh: inactive; FAS-TE inh conf: inactive

What do the screens show for `COc1cc(/C=C2\SC(=O)NC2=O)ccc1Oc1ccc([N+](=O)[O-])cn1`?
RanGTP-Impb inh: inactive; FAS TE block: inactive; Runt-CBFb FRET: inactive; Runt-SMMHC FRET: inactive; m-calpain inh: inactive

Results for Cc1ccc(N2NC(=O)/C(=C/c3ccc(-c4ccc(Cl)c(C(=O)O)c4)o3)C2=O)cc1 ?
RanGTP-Impb inh: inactive; FAS TE block: inactive; Runt-CBFb FRET: inactive; Runt-SMMHC FRET: inactive; m-calpain inh: inactive

Results for Cc1ccc(CS(=O)Cc2ccc(C(=O)NCc3ccc(OC(C)C)cc3)o2)cc1 (stereo unspecified) ?
RanGTP-Impb inh: inactive; FAS TE block: inactive

What do the screens show for `Cc1ccc(C(O)CSc2nnc(-c3ccc4ccccc4c3)n2C)cc1` (stereo unspecified)?
RanGTP-Impb inh: inactive; FAS TE block: inactive; Runt-CBFb FRET: inactive; Runt-SMMHC FRET: inactive; m-calpain inh: inactive

Results for O=C(CC(=O)c1c(F)cccc1Cl)c1ccccc1O ?
RanGTP-Impb inh: inactive; FAS TE block: inactive

How did CSCC[C@H](NC(=O)c1cc([N+](=O)[O-])ccc1Cl)c1nc2ccccc2[nH]1 do in these assays?
RanGTP-Impb inh: inactive; FAS TE block: 63; Runt-CBFb FRET: inactive; Runt-SMMHC FRET: inactive; m-calpain inh: inactive; FAS-TE inh conf: inactive

What do the screens show for `O=C(Nc1ccc(N2CCOCC2)cc1N1CCOCC1)c1ccc([N+](=O)[O-])cc1`?
RanGTP-Impb inh: inactive; FAS TE block: inactive; Runt-CBFb FRET: inactive; Runt-SMMHC FRET: inactive; m-calpain inh: inactive

Results for CCOC(=O)C1C(c2ccccc2)N(C)OC1(O)C(F)(F)F (stereo unspecified) ?
RanGTP-Impb inh: inactive; FAS TE block: inactive; Runt-CBFb FRET: inactive; Runt-SMMHC FRET: inactive; m-calpain inh: inactive

What do the screens show for `Cc1ccc(S(=O)(=O)N2C[C@H]3[C@H]4C(=O)N(c5ccccc5)C(=O)[C@H]4CC(=O)[C@H]3[C@@H]2c2cccc3ccccc23)cc1`?
FAS TE block: 84; FAS-TE inh conf: 46
